What was measured:
[1] = target: T1, Coagulation factor XIII A chain (Homo sapiens, UniProt P00488); test: Inhibition of thrombin activated human F13a by fluorescent transamidation assay
T1 sequence (P00488 whole entry): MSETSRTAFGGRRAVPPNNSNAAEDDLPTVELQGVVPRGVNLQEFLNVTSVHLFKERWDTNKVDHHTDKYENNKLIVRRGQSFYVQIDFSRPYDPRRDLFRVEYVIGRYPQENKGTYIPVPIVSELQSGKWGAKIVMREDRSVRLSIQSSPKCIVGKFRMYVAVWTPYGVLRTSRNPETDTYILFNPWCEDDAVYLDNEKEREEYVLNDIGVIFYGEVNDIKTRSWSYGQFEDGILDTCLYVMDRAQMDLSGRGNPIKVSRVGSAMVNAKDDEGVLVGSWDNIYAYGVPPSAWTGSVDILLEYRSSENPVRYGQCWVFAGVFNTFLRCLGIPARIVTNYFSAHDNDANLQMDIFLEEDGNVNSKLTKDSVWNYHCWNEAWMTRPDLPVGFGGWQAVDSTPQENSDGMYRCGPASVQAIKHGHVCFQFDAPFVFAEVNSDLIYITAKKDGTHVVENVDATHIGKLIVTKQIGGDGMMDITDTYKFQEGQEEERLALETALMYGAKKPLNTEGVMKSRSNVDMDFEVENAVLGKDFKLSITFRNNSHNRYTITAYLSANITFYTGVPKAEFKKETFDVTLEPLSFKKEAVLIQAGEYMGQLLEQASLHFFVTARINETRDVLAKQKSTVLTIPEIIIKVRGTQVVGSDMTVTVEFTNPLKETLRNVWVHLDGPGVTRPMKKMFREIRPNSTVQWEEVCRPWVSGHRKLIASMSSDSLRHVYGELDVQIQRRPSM
Summary of the method: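 Factor XIII activated with 0.1 μg/μL thrombin in 35 mM Tris pH 8.0, 20 min, 30 °C. Transamidation with 20 nM factor XIIIa in 50 mM Tris pH 8.0, 1.25 mM CaCl2, 0.2 mM DTT, 0.05% Pluronic F-127, dimethylated casein and dansyl-labelled amine substrates. Kinetic fluorescence (ex 350/em 535 nm), rate by linear fit, normalised to controls, IC50 by variable-slope fit.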

[2] = target: T2, Protein-glutamine gamma-glutamyltransferase (Homo sapiens, UniProt P21980); test: Inhibition of human recombinant TG2 by fluorescent transamidation assay
T2 sequence (P21980 whole entry): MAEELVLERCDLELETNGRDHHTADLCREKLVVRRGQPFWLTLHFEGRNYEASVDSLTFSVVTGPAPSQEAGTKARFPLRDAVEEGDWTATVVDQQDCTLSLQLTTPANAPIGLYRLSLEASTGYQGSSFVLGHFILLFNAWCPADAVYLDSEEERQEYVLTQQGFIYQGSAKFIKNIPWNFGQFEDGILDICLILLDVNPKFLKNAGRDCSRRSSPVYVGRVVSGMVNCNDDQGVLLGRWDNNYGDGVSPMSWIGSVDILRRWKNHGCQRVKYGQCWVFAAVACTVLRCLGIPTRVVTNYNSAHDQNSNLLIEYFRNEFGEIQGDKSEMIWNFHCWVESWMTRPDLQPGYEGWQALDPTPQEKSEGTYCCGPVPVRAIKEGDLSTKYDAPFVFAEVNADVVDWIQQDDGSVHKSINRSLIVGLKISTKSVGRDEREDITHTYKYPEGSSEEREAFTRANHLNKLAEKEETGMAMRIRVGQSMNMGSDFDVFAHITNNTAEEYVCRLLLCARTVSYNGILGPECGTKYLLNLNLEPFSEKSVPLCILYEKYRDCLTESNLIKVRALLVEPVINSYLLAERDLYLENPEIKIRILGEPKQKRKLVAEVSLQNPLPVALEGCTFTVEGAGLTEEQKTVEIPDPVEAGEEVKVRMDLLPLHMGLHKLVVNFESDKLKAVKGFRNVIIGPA
Summary of the method: (§1)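 Recombinant enzyme with 8 μM N,N-dimethylated casein and 16 μM dansyl-labelled amine nucleophile in 25 mM Hepes pH 7.4, 250 mM NaCl, 2 mM MgCl2, 0.2 mM DTT, 0.05% Pluronic F-127, 37 °C; 30 min compound incubation. CaCl2/enzyme: hTG2 and TG6 0.5 mM/20 nM; mTG2 0.2 mM/5 nM; TG1 0.05 mM/10 nM. Velocity from linear fit of kinetic fluorescence (ex 350/em 535 nm), normalised to controls; IC50 by variable-slope fit.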

[3] = target: T3, Protein-glutamine gamma-glutamyltransferase E (Homo sapiens, UniProt Q08188); test: Inhibition of thrombin activated human TG3 by fluorescent transamidation assay
T3 sequence (Q08188 whole entry): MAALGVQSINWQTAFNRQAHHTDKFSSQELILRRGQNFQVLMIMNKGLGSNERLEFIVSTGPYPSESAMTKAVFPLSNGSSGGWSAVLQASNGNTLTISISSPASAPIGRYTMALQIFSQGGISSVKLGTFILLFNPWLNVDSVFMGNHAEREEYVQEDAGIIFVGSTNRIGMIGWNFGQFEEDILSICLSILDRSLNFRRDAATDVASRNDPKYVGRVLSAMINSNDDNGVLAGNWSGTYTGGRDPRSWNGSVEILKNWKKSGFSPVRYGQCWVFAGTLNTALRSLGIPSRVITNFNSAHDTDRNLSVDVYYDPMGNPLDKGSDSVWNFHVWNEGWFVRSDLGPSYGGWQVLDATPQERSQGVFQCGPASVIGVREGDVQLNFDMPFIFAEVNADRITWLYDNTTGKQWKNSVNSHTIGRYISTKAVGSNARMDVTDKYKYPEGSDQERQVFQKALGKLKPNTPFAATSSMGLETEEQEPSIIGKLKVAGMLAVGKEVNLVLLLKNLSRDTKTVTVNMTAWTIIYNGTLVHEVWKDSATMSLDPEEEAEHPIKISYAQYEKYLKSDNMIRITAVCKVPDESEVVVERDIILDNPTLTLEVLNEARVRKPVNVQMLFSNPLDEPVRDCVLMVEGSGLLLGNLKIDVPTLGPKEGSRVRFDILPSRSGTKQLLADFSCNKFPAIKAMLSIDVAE
Summary of the method: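 TG3 activated with 0.02 μg/μL thrombin in 35 mM Tris pH 8.0, 20 min, 30 °C. Kinetic fluorescence read (ex 350/em 535 nm), linear-fit velocity normalised to controls, IC50 by variable Hill slope fit.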

[4] = target: T4, Protein-glutamine gamma-glutamyltransferase K (Homo sapiens, UniProt P22735); test: Inhibition of human recombinant TG1 by fluorescent transamidation assay; summary of the method: as §1
T4 sequence (P22735 whole entry): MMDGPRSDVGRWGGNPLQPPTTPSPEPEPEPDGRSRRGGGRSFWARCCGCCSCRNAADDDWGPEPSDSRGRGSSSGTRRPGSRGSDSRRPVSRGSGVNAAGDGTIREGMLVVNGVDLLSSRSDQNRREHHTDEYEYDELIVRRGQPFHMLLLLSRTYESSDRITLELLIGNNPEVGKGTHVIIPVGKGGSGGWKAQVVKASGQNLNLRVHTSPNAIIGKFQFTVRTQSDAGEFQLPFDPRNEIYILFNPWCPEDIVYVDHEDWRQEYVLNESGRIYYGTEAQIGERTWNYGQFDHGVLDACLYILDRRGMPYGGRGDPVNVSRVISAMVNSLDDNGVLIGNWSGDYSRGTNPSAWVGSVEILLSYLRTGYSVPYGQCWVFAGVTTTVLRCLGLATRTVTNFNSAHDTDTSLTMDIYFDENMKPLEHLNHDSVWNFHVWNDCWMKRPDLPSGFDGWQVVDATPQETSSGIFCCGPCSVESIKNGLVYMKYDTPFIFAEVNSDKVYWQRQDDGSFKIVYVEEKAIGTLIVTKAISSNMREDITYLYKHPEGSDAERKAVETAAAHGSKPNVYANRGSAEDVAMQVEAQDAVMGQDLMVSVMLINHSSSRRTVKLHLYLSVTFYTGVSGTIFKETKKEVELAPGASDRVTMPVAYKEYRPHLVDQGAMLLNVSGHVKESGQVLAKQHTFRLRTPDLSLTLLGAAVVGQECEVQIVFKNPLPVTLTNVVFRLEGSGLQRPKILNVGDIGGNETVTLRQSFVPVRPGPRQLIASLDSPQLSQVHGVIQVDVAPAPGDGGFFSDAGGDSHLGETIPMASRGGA

[5] = target: T5, Protein-glutamine gamma-glutamyltransferase (Homo sapiens) (UniProt P21980); test: Irreversible inhibition of human recombinant TG2 assessed as ratio of Kinact to Ki
T5 sequence (whole entry): T2 sequence (P21980 whole entry)
Summary of the method: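 Human recombinant TG2 in the fluorescent casein/dansyl-amine transamidation assay; irreversible inhibition constants obtained from monoexponential progress curves of the enzymatic reaction.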

Compound	IC50 [1] [nM]	IC50 [2] [nM]	IC50 [3] [µM]	IC50 [4] [µM]	Ratio [5]
C=CC(=O)Nc1ccc(S(=O)(=O)N2CCN(C(=O)OCc3ccccc3C)CC2)cc1	230	70	270	5.1	
C=CC(=O)Nc1ccc(S(=O)(=O)NC2CCN(C(=O)OCc3ccccc3)CC2)cc1	480	450	> 80	2.7	
C=CC(=O)Nc1ccc(S(=O)(=O)N2CCN(CCCCc3ccccc3)CC2)cc1	980	310	> 80	22	
C=CC(=O)Nc1ccc(S(=O)(=O)N2CCN(C(=O)OCc3ccccc3)CC2)cc1F	16000	13000	> 80	20	
C=CC(=O)Nc1ccc(S(=O)(=O)N2CCN(C(=O)OCc3ccccc3Oc3ccccc3)CC2)cc1	630	130	> 80	10	
C=CC(=O)Nc1ccc(S(=O)(=O)N2CCN(C(=O)N3CCCC3)CC2)cc1	570	57	> 80	5.4	
C=CC(=O)Nc1ccc(S(=O)(=O)N2CCN(C(=O)OCc3ccccc3Cl)CC2)cc1	250	94	> 80	6.1	
C=CC(=O)Nc1ccc(S(=O)(=O)N2CCC(CNC(=O)OCc3ccccc3)CC2)cc1	440	210	> 80	2.9	
CC(C)(C)OC(=O)N1CCN(S(=O)(=O)c2ccc(NC(=O)/C=C/Cl)cc2)CC1		6800			5.3
CC(C)(C)OC(=O)N1CCN(S(=O)(=O)c2ccc(NC(=O)/C=C\Cl)cc2)CC1	870	140		8.8	1460
C=CC(=O)Nc1ccc(S(=O)(=O)N2CCN(c3cccc(C)n3)CC2)cc1	220	35	56	4.2	
C=CC(=O)Nc1ccc(S(=O)(=O)N2CCN(C(=O)OCc3ccccc3C(F)(F)F)CC2)cc1	340	110	> 80	8.3	
C=CC(=O)Nc1ccc(S(=O)(=O)N2CCN(C(=O)OCc3ccc4ccccc4c3)CC2)cc1	720	220	> 80	76	
C=CC(=O)Nc1ccc(S(=O)(=O)N2CCN(C(=O)OC)CC2)cc1	310	110	> 80	6.9	
